Activity calls are given as the source filed them. The calls are words filed in the database; no cut-off is given here.
Legend:
Vibrio anguillarum 775 [1] = experiment: Antimicrobial activity against Vibrio anguillarum 775 assessed as increase in bacterial survival at 100 ug/ml by broth culture growth inhibition assay; type: functional
Method in brief: (§1)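 Broth growth-inhibition assay in tryptic soy broth (1% NaCl for vibrios) at 25°C, 200 rpm. Cultures started at 1 × 10^7 CFU/ml and were mixed 1:1 with cecropin B-containing medium. OD570 was read every 4 h for 16 h. Fractional survival is the area under the growth curve (Simpson's rule) relative to the untreated control.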

Vibrio vulnificus [2] = experiment: Antimicrobial activity against Vibrio vulnificus assessed as increase in bacterial survival at 100 ug/ml by broth culture growth inhibition assay; type: functional, organism-based; method in brief: as §1
Yersinia ruckeri [3] = experiment: Antimicrobial activity against Yersinia ruckeri assessed as increase in bacterial survival at 100 ug/ml by broth culture growth inhibition assay; type: functional; method in brief: as §1
[4] = Antimicrobial activity against Vibrio anguillarum 775; type: functional
Method in brief: (§2)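 Exponential-phase cultures (overnight broth diluted 1:1,000) in tryptic soy broth, with 1% NaCl added for vibrios, at 25°C. Cultures at 1 × 10^7 CFU/ml were mixed with an equal volume of medium containing cecropin B and shaken at 200 rpm. OD570 was read every 4 h over 16 h. Growth-curve area (Simpson's rule) was divided by the drug-free control to give a fractional area. MIC is the x-intercept of the trend line of fractional area versus concentration. Mean ± SD of three experiments, each in triplicate.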

Vibrio vulnificus [5] = experiment: Antimicrobial activity against Vibrio vulnificus; type: functional; method in brief: as §2
Yersinia ruckeri [6] = experiment: Antimicrobial activity against Yersinia ruckeri; type: functional; method in brief: as §2
Pseudomonas fluorescens [7] = experiment: Antimicrobial activity against Pseudomonas fluorescens; type: functional; method in brief: as §2
[8] = Antimicrobial activity against Vibrio anguillarum 775 selected after 120 ug/ml of drug exposure; type: functional
Method in brief: (§3)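 Bacteria were grown 16 h in broth with cecropin B at a concentration chosen empirically to allow growth to mid-log (OD600 ~0.4). Cultures were then diluted to 1 × 10^7 CFU/ml and the MIC was determined by the 16-h OD570 growth-curve area method. Mean ± SD of three experiments, each in triplicate.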

Vibrio vulnificus [9] = experiment: Antimicrobial activity against Vibrio vulnificus selected after 70 ug/ml of drug exposure; type: functional; method in brief: as §3
Pseudomonas fluorescens [10] = experiment: Antimicrobial activity against Pseudomonas fluorescens selected after 20 ug/ml of drug exposure; type: functional; method in brief: as §3
CHSE-214 [11] = experiment: Antimicrobial activity against compound-exposed Vibrio anguillarum 775 infected in CHSE-214 cells assessed as increase in adhesion to cells at 120 ug/ml after 30 mins relative to control; type: functional, cell-based
Method in brief: (§4)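 CHSE-214 cells (CO2-independent medium, 10% FBS, 20°C, no antibiotics) at 80% confluence were incubated with mid-log V. anguillarum (unexposed or cecropin B-exposed) at an MOI of 100 for 0–90 min at ~22°C. Monolayers were washed twice in PBS and lysed with 1% Triton X-100, and lysates were plated. Adherent bacteria were counted per CHSE-214 cell.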

CHSE-214 [12] = experiment: Antimicrobial activity against compound-exposed Vibrio anguillarum 775 infected in CHSE-214 cells assessed as increase in adhesion to cells at 120 ug/ml after 60 mins relative to control; type: functional, cell-based; method in brief: as §4
CHSE-214 [13] = experiment: Antimicrobial activity against compound-exposed Vibrio anguillarum 775 infected in CHSE-214 cells assessed as increase in adhesion to cells at 120 ug/ml after 90 mins relative to control; type: functional, cell-based; method in brief: as §4
Vibrio anguillarum 775 [14] = experiment: Antimicrobial activity against Vibrio anguillarum 775 infected in medaka fish assessed as mortality at 120 ug/ml by immersion challenge assay; type: functional
Method in brief: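 Groups of 20 medaka, 7–8 months old, were immersed 90 min in PBS (pH 7.3, 1.0% NaCl) containing 1 × 10^5 CFU/ml V. anguillarum, either unexposed or pre-exposed to 120 μg/ml cecropin B. Cumulative mortality was recorded over 14 days. Three separate experiments, mean ± SD.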

Yersinia ruckeri [15] = experiment: Antimicrobial activity against Yersinia ruckeri assessed as appearance of ridges on outer surface of the bacterial cell at 90 ug/ml by SEM; type: functional
Method in brief: (§5)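 Exponential-phase broth cultures, with or without prior cecropin B exposure, were adhered 10 min at room temperature to poly-L-lysine-coated chips. Chips were fixed in 2% glutaraldehyde in cacodylate buffer for 30 min, then in 1% osmium tetroxide overnight. Samples were dehydrated through an ethanol series, critical-point dried, gold sputter-coated and examined by scanning electron microscopy.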

Vibrio vulnificus [16] = experiment: Antimicrobial activity against Vibrio vulnificus assessed as reduced cell size at 70 ug/ml by SEM; type: functional, organism-based; method in brief: as §5
Vibrio vulnificus [17] = experiment: Antimicrobial activity against Vibrio vulnificus assessed as loss of flagella at 70 ug/ml by SEM; type: functional, organism-based; method in brief: as §5
Vibrio vulnificus [18] = experiment: Antimicrobial activity against Vibrio vulnificus assessed as appearance of rugose membrane shape at 70 ug/ml by SEM; type: functional, organism-based; method in brief: as §5
Vibrio anguillarum 775 [19] = experiment: Antimicrobial activity against Vibrio anguillarum 775 assessed as reduction in extracellular product secreted by cells at 120 ug/ml; type: functional; method in brief: as §5
[20] = Antimicrobial activity against Vibrio anguillarum 775 selected after passage with 120 ug/ml of compound; type: functional

In the case of “H-KWKVFKKIEKMGRNIRNGIVKAGPAIAVLGEAKAL-NH2 [CECROPIN B]”, the Activity (Vibrio anguillarum 775 [1]) is reported as “inactive”, the Activity (Vibrio vulnificus [2]) is reported as “inactive” and the Activity (Yersinia ruckeri [3]) is reported as “inactive”. It also gave an MIC [4] of 147 µg/mL, an MIC (Vibrio vulnificus [5]) of 85 µg/mL and an MIC (Yersinia ruckeri [6]) of 100 µg/mL. The MIC (Pseudomonas fluorescens [7]) was 25 µg/mL, the MIC [8] was 209 µg/mL and the MIC (Vibrio vulnificus [9]) was 136 µg/mL. The MIC (Pseudomonas fluorescens [10]) was 24 µg/mL, the Activity (CHSE-214 [11]) was “inactive” and the Activity (CHSE-214 [12]) was “inactive”. For the same substance, the Activity (CHSE-214 [13]) was “inactive”, the Activity (Vibrio anguillarum 775 [14]) was “inactive” and the Activity (Yersinia ruckeri [15]) was “inactive”. For the same substance, the Activity (Vibrio vulnificus [16]) was “inactive”, the Activity (Vibrio vulnificus [17]) was “inactive” and the Activity (Vibrio vulnificus [18]) was “inactive”. For the same substance, the Activity (Vibrio anguillarum 775 [19]) was “inactive” and the MIC [20] was 142 µg/mL.

Source: ChEMBL document CHEMBL1671857, “Inducible resistance of fish bacterial pathogens to the antimicrobial peptide cecropin B” (2008)
